Molecules are shown by their SMILES. Entries after “also recorded” stand apart in the source; their conditions may differ. Starred links: 1 amine or outer side, 2 acyl side, 3 side chain; linkers in the order of their positions; H or OH if unused. Non-standard residues stand in square brackets, D forms with d. Residues, ends and D or L forms follow the SMILES beside them. Groups on a side chain read outwards from the residue. *: point of attachment. Acryloyl(3-(3-pyridyl),E) = O=C(/C=C/c1cccnc1)*; X2 = O=C(CN1CCCN2CCN(CCCN(CP(=O)(O)O)CC2)CC1)*; X1 = O=C(Cc1ccc(N[*:1])cc1)[*:2]; Aad = N[C@@H](CCCC(=O)O)C(=O)O; NH(2-Me-phenyl) = Cc1ccccc1N*; PEG4 = NCCOCCOCCOCCOCCC(=O)O; Ac6c = NC1(C(=O)O)CCCCC1; CO = O=C([*:1])[*:2]

The nature of series [1]: Biodistribution in BPRα tumor-bearing mice. The series is classed as in vivo, C57BL/6 mice. The following applies: both, C57BL/6, mouse, iv, 7.4 MBq, total radioactivity. The essentials:
(§1)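 Male and female C57BL/6 mice (4–6 weeks old) carried s.c. right-flank tumours from 5 x 10^5 cells in an equal volume of Matrigel. They received 7.4 MBq radiotracer (57.2 MBq/nmol) via lateral tail vein and were euthanised right after 24 h imaging (n=6; 3m/3f). Tissues and tumour were weighed and γ-counted. %IA/g was decay-corrected against an injected-dose standard.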

Series [2] deals with BPR cells (VLA-4−). As to the kind of experiment: Saturation binding of [64Cu]-LLP2A to BPR cells. Also on record: species or system mouse.
Series [3] relates to B16F10 melanoma cells (VLA-4+). The following applies: previously reported; cited from earlier work.
Series [4] in a line: Biodistribution in BPR tumor-bearing mice. The series is classed as in vivo, C57BL/6 mice. The conditions noted are these: both, C57BL/6, mouse, iv, 7.4 MBq, total radioactivity. The essentials: as §1
The test system of series [5] is BPR cells (VLA-4−). As to the kind of experiment: [64Cu]-LLP2A internalization assay, BPR cells. The series is classed as cell-based, mouse. The following applies: 15 min - 4 h at 37°C. The essentials: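 Cells (1 x 10^5/well, seeded 24 h) were held in DMEM/1% BSA/1 mM Mn2+. Blocked wells first had 10 μg unlabelled PEG4 peptide for 15 min at 37°C. Each well then received 0.44 MBq radiotracer (3.43 MBq/nmol) at 37°C for 15 min, 2 h or 4 h. Surface activity was stripped with 20 mM sodium acetate pH 4.0 (10 min). Lysates were γ-counted, corrected for background, block and decay, and normalised to protein; n=3.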

In the next series the test system is s.c. BPR and BPRα tumors. As to the kind of experiment: PET/CT imaging of BPR and BPRα tumor models. The class given is in vivo, C57BL/6 mice. The essentials:
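Mice bore s.c. flank tumours (5 x 10^5 cells plus Matrigel; n=9 per line, 3m/6f) and received 7.4 MBq radiotracer i.v. (57.2 MBq/nmol). Under 2% isoflurane, static 10-min PET/CT scans were taken at 4 and 24 h and reconstructed by OSEM-3D. ROIs were drawn on CT. SUV = activity concentration x body weight/injected dose. Tumour-to-muscle SUV ratios were derived.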

The target in series [6] is VLA-4 (integrin α4β1) on BPRα cells (Mus musculus, UniProt P09055+Q00651). As to the kind of experiment: Saturation binding of [64Cu]-LLP2A to BPRα cells. The conditions noted are these: normalized to cellular protein, triplicate.
For series [7] the following is noted: previously demonstrated, cited from earlier work.

Chain of VLA-4 (integrin α4β1) on BPRα cells (Q00651 41-1039): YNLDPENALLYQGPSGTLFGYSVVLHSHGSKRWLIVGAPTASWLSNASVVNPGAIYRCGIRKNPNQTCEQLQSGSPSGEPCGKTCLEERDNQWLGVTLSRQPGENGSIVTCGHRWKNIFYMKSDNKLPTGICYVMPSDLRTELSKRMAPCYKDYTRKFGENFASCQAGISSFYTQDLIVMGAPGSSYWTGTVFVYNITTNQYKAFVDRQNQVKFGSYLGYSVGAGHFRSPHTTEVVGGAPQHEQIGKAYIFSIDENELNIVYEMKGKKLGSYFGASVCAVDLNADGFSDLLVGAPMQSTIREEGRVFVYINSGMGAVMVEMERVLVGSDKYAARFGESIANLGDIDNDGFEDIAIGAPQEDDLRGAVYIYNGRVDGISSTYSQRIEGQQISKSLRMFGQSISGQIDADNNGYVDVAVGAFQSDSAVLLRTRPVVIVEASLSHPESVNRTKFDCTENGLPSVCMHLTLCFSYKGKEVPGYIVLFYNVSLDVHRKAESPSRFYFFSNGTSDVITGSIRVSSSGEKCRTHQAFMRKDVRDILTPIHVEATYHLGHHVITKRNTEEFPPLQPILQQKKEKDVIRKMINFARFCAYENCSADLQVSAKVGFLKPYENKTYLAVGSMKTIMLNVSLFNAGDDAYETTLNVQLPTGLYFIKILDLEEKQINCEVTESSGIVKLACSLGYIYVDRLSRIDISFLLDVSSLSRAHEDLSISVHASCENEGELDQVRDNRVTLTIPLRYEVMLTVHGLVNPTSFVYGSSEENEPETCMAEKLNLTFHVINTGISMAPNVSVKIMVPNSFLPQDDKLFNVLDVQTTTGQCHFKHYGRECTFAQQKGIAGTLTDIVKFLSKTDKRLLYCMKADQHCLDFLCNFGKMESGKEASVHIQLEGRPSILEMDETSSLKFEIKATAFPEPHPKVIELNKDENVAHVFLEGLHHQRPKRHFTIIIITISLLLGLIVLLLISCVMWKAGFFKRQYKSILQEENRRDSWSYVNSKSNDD
Chain of VLA-4 (integrin α4β1) on BPRα cells (P09055 21-798): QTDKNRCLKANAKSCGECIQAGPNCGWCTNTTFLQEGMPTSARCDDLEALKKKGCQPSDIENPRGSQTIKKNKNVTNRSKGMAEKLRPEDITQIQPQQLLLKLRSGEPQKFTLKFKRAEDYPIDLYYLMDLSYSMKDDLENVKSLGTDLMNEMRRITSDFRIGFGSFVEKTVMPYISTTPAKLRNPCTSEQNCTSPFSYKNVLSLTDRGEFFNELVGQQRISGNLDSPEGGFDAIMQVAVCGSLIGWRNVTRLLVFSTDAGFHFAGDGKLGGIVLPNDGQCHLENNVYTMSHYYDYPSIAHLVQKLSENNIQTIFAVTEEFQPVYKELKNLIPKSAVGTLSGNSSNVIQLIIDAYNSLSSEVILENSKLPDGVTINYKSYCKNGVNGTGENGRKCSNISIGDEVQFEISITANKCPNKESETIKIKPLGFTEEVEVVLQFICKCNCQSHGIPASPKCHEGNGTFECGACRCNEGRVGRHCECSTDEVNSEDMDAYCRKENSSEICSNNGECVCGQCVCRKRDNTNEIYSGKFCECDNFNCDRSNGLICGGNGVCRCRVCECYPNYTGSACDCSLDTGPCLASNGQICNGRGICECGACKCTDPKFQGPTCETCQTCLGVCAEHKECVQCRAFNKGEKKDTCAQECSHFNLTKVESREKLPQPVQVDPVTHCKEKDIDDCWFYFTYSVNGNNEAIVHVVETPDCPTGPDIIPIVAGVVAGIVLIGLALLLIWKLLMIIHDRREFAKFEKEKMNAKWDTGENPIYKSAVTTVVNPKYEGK

On to `Cc1ccccc1NC(=O)Nc1ccc(CC(=O)N[C@@H](CCCCNC(=O)/C=C/c2cccnc2)C(=O)N[C@@H](CCCC(=O)O)C(=O)NC2(C(=O)N[C@@H](CCCCNC(=O)CCOCCOCCOCCOCCNC(=O)CN3CCCN4CCN(CCCN(CP(=O)(O)O)CC4)CC3)C(N)=O)CCCCC2)cc1` [[^64Cu]-LLP2A, [^64Cu]-CB-TE1A1P-PEG4-LLP2A, metal not drawn] ({NH(2-Me-phenyl)-CO}-[X1]K(Acryloyl(3-(3-pyridyl),E))[Aad][Ac6c]K([PEG4-X2])-NH2; N-terminus and C-terminus assumed), for which the tissue uptake (in general, the share of the injected amount in each gram of the tissue) at 24 h in series [1] (bone marrow) was 1.6 ± 0.5 %ID/g; in series [1] (spleen), 6 ± 1.9 %ID/g; in series [1] (thymus), 4.2 ± 4 %ID/g; in series [1] (tumor), 2.8 ± 0.2 %ID/g; in series [4] (spleen), 8.1 ± 4.4 %ID/g; in series [4] (thymus), 3.5 ± 0.9 %ID/g. Besides, the tissue uptake at 24 h in series [4] (tumor) was 1.7 ± 0.2 %ID/g. Further, the “binding to BPR cells (saturation binding)” value with BPR cells (VLA-4−) [2] (1-100 nM tracer, on ice 2 h, blocked with LLP2A-PEG4) is “indeterminate binding; also recorded: no saturation occurs”. Moreover, the Bmax result in the series with BPR cells (VLA-4−) [2] (model fit poor, R^2=0.0002) is “not interpretable”; in series [3], 300 ± 4.5 fmol/mg; in series [6], 145 ± 8.8 fmol/mg. In the series on BPR cells (VLA-4−) [5], the internalization result is recorded as “undetectable”. The “tumor uptake in BPRα relative to BPR (PET/CT)” value in the series with s.c. BPR and BPRα tumors (4h post-injection, 7.4 MBq i.v., n=9 each, p=0.0021) was “significant increase”. Besides, the “tumor-to-muscle ratio of BPRα vs. BPR (PET/CT SUV)” value in the series on s.c. BPR and BPRα tumors (4h post-injection, n=9, p=0.0005) is given as “significantly greater”. Also, the “BPRα tumor uptake (PET/CT)” value in the series with s.c. BPR and BPRα tumors (24h post-injection, n=9) is recorded as “remained detectable”. The “stability in human serum” value in series [7] (human serum) is “stability in human serum”. The “binding of the conjugate to plasma proteins” value in series [7] is “negligible”.
